Laboratory results published in ChEMBL document CHEMBL4364303 (Eur J Med Chem, 2019).
pIC50: −log10 of the molar value.

Key:
Mus musculus [1] = experiment: Antiinflammatory activity in DNFB-induced ICR mouse model of auricle edema assessed as inhibition of ear swelling at 5 mg/kg, ig administered once daily for 6 days followed by 1% DNFB solution applied on right ear measured after 24 hrs relative to untreated control; assay type: functional; settings: po
Outline: (§1)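 Male ICR mice, 18-22 g, randomized by weight, 6 per group. Dosed by intragastric route once daily for 6 days; saline given to normal and model groups. Right ear coated with 10 uL 1% DNFB (DNFB in acetone/olive oil); left ear received acetone/olive oil only. Mice killed 24 h later and both ears weighed. Swelling = right minus left ear weight; inhibition calculated versus model control.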

[2] = target: T1, Prostaglandin G/H synthase 1 (Ovis aries, UniProt P05979); experiment: Inhibition of ovine COX-1 using arachidonic acid as substrate incubated for 5 mins by fluorescence-based assay
T1 sequence (P05979 whole entry): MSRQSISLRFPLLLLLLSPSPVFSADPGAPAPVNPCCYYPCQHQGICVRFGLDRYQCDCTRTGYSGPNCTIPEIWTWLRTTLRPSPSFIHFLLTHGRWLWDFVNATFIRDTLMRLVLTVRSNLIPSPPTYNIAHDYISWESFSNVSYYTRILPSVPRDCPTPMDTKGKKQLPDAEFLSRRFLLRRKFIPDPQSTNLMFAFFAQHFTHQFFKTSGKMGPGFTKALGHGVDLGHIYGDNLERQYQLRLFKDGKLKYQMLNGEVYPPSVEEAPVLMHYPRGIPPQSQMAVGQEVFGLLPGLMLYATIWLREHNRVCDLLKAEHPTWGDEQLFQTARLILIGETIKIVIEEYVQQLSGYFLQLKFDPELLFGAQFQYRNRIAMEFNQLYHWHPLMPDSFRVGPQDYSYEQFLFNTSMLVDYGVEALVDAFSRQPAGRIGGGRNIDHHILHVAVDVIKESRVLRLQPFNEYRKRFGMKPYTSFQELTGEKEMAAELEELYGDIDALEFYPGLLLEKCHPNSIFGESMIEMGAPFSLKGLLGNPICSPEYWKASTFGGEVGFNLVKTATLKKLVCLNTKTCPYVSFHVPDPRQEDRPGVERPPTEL
Outline: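 COX-1 fluorometric inhibitor-screening kit. Assay buffer, COX-1 cofactor and arachidonic acid were combined with test compound and incubated 5 min at 37 °C. Inhibition derived from RFU relative to 100%-activity and blank controls. Run in triplicate; IC50 taken from concentration curves.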

[3] = Inhibition of soyabean 15-LOX preincubated for 5 mins followed by susbtrate addition measured after 10 mins by colorimetric method; design: species or system Glycine max
Outline: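 Soybean lipoxygenase assessed with a commercial lipoxygenase assay kit, following the kit instructions. IC50 values determined.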

Mus musculus [4] = experiment: Antiinflammatory activity in DNFB-induced ICR mouse model of auricle edema assessed as inhibition of ear swelling at 0.5 mg/kg, ig administered once daily for 6 days followed by 1% DNFB solution applied on right ear measured after 24 hrs relative to untreated control; assay type: functional; settings: po; outline: as §1
RAW264.7 = experiment: Cytotoxicity against mouse RAW264.7 cells assessed as cell viability up to 50 uM after 24 hrs by MTT assay; assay type: cell-based; settings: raw264.7, 24 h
Outline: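 RAW264.7 cells (ATCC), about 1.0×10^5 cells/ml, were held 2 h in serum-free medium at 37°C, 5% CO2. The supernatant was replaced with RPMI 1640 containing compound at 0, 5, 10, 20, 30, 40 or 50 μM for 24 h. MTT (5 mg/mL stock) was added for the final 4 h. Formazan was dissolved in DMSO and OD570 read. Survival was compared with blank.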

| Compound | inhibition in vivo at 5 mg/kg (Mus musculus [1]) [%] | also measured |
| --- | --- | --- |
| Cc1nc(C)c(CNC2CCN(C(=O)c3cc4cc(Cl)ccc4n3Cc3ccc(F)cc3)C2)nc1C (configuration not stated) | 49.4 | – |
| O=C(c1cc2cc(Cl)ccc2n1Cc1ccc(Cl)cc1)N1CCN(Cc2ccc(Cl)cc2)CC1 | 40.5 | pIC50 [2]: 6.44; pIC50 [3]: 6.68 |
| O=C(c1cc2cc(Cl)ccc2n1Cc1ccc(F)cc1)N1CCN(Cc2ccccc2)CC1 | 24 | – |
| C[C@@H]1C[C@H]2[C@@H]3CCC4=CC(=O)C=C[C@]4(C)[C@@]3(F)[C@@H](O)C[C@]2(C)[C@@]1(O)C(=O)CO [DEXAMETHASONE] | – | inhibition in vivo at 0.5 mg/kg (Mus musculus [4]): 46.8 to 63.8% |
| COc1ccc(CN2CCN(C(=O)c3cc4cc(Cl)ccc4n3Cc3ccc(F)cc3)CC2)cc1 | 43.1 | Activity (RAW264.7): Non-Toxic; pIC50 [2]: 6.71; pIC50 [3]: 7.08 |
| N#Cc1ccc(CN2CCN(C(=O)c3cc4cc(Cl)ccc4n3Cc3ccc(F)cc3)CC2)cc1 | 35.4 | – |
| Cc1nc(C)c(CN2CCN(C(=O)c3cc4cc(Cl)ccc4n3Cc3ccc(F)cc3)CC2)nc1C | 48.3 | – |
| COc1ccc2[nH]cc(CCNC(=O)c3cc4cc(Cl)ccc4n3Cc3ccc(F)cc3)c2c1 | 50 | Activity (RAW264.7): Non-Toxic; pIC50 [2]: 6.39; pIC50 [3]: 7.18 |
| Cc1nc(C)c(CN2CCN(C(=O)c3cc4cc(Cl)ccc4n3Cc3ccc(Cl)cc3)CC2)nc1C | 64.9 | pIC50 [2]: 6.51; pIC50 [3]: 6.47 |
| Cc1cncc(CN2CCN(C(=O)c3cc4cc(Cl)ccc4n3Cc3ccc(F)cc3)CC2)c1 | 25.4 | – |
| Cc1cncc(CN2CCN(C(=O)c3cc4cc(Cl)ccc4n3Cc3ccc(Cl)cc3)CC2)c1 | 29.8 | – |
| O=C(c1cc2cc(Cl)ccc2n1Cc1ccc(F)cc1)N1CCN(Cc2ccc(C(F)(F)F)cc2)CC1 | 27.8 | – |
| COc1ccc2[nH]cc(CCNC(=O)c3cc4cc(Cl)ccc4n3Cc3ccc(Cl)cc3)c2c1 | 44.3 | – |
| CC(c1cc2ccccc2s1)N(O)C(N)=O (configuration not stated) [ZILEUTON] | – | pIC50 [3]: 7.41 |
| O=C(c1cc2cc(Cl)ccc2n1Cc1ccc(Cl)cc1)N1CCN(Cc2ccc(F)cc2)CC1 | 29.1 | – |
| Cc1ccc(CN2CCN(C(=O)c3cc4cc(Cl)ccc4n3Cc3ccc(Cl)cc3)CC2)cc1 | 39.2 | – |
| Cc1ccc(CN2CCN(C(=O)c3cc4cc(Cl)ccc4n3Cc3ccc(F)cc3)CC2)cc1 | 32.9 | – |
| O=C(c1cc2cc(Cl)ccc2n1Cc1ccc(Cl)cc1)N1CCN(Cc2ccc3c(c2)OCO3)CC1 | 32.9 | – |
| O=C(c1cc2cc(Cl)ccc2n1Cc1ccc(F)cc1)N1CCN(Cc2ccc3c(c2)OCO3)CC1 | 34.2 | – |
| O=C(c1cc2cc(Cl)ccc2n1Cc1ccc(Cl)cc1)N1CCN(Cc2ccc(C(F)(F)F)cc2)CC1 | 30.4 | – |
| CN1CCN(C(=O)c2cc3cc(Cl)ccc3n2Cc2ccc(F)cc2)CC1 | 36.7 | – |
| Cc1nc(C)c(CNC2CCN(C(=O)c3cc4cc(Cl)ccc4n3Cc3ccc(Cl)cc3)C2)nc1C (configuration not stated) | 42.5 | – |
